The values below come from publication PMC5669405 (Biochemistry and Biophysics Reports, 2015).

Broadly, the viability is a read-out of living cells in per cent, often relative to untreated cells. Broadly, the IC50 is the concentration at which inhibition is half-maximal. Lower therefore signals inhibition by little substance.

Data set [1] is described as follows: MTT cell viability, compound alone. Type of data set: cell-based, human. The conditions noted are these: human, SH-SY5Y neuroblastoma cells. In short, it runs like this: (§1)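 Cells were SH-SY5Y grown in DMEM/F12 with 10% FBS at 37 °C and 5% CO₂, seeded at 5×10⁴ cells/well, and given fresh medium with 0.9 µM compound alone 24 h after plating. After 24 h, MTT (5 mg/mL stock) was added for 4 h, then isopropanol/0.04 mol/L HCl overnight. Read OD570 minus OD700, normalised to untreated and 100% death controls. Triplicate wells, three plates, mean±SEM, kept in the dark.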

The nature of data set [2]: Solubility check. The data set is classed as physicochemical.
Data set [3] deals with SH-SY5Y cells. The data set is described as follows: MTT cell viability, compound alone. As to conditions: SH-SY5Y, 24 h; for Viability C. Compound alone: 0.9 µM compound, mean±SEM. Type of data set: cell-based, human. In outline:
as §1

Data set [4] concerns the target T1, Aβ (1–42) (Homo sapiens, UniProt P05067). The data set is described as follows: SDS-PAGE and western blotting of Aβ. Type of data set: biochemical. As to conditions: for Smear bands in SDS-PAGE: 30 µM compound, 24 h, 37 °C; for Effects on Aβ aggregation (in words): derivatives without hydroxy groups on the aromatic groups. In short, it runs like this:
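Aβ(1–42) monomerized in HFIP (1 mM, 37 °C, 1 h), diluted to 10 µM in PBS with 30 µM test compound (final; DMSO vehicle), incubated 24 h at 37 °C. Diluted to 2.25 µM in unheated SDS buffer, run on 10–20% gels, blotted to PVDF and probed with 6E10 then HRP anti-mouse, with chemiluminescence detection. Band intensities per range were read against marker. Means±SEM, ≥3 independent experiments, ANOVA/Dunnett vs DMSO.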
A general note: A western blot detects proteins with antibodies after separation by electrophoresis.

In data set [5] the test system is SH-SY5Y cells. Kind of data set: MTT cell viability, simultaneous treatment with Aβ aggregates and the compounds. Type of data set: cell-based, human. The conditions noted are these: 24 h, 0.3 µM Aβ aggregates, 0.9 µM compound. In outline: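 Aβ(1–42) was HFIP-pretreated, taken up at 5 mM in DMSO, diluted to 10 µM in PBS and aggregated 24 h at 37 °C. SH-SY5Y cells (5×10⁴/well, 24 h after plating) received 0.3 µM of these aggregates plus 0.9 µM compound together for 24 h. Read-out was MTT (4 h), OD570−OD700, as % of untreated and 100% death controls. Triplicate wells in ≥3 independent runs; ANOVA/Dunnett against DMSO vehicle.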

Data set [6] concerns APP/PS1 mice. As to conditions: cited from earlier work.
Data set [7] addresses T1, Aβ (1–42). The data set is described as follows: Native gel electrophoresis of Aβ. Type of data set: biochemical. As to conditions: 30 µM compound, 24 h, 37 °C. In short, it runs like this: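 HFIP-pretreated Aβ(1–42) (5 mM DMSO stock) was diluted to 10 µM in PBS with 30 µM compound (1.5 mM DMSO stock) and held 24 h at 37 °C in the dark; DMSO served as vehicle. Samples were brought to 2.25 µM in native sample buffer, run on 5–20% gels at 100 V for 4 h at 4 °C and transferred to PVDF. Blots used 6E10 anti-Aβ (1:1000), HRP anti-mouse (1:20,000) and chemiluminescence.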

Data set [8] has as its system amyloid plaques. The conditions noted are these: transgenic mouse model of AD, injection via the tail vein; cited from earlier work.
Data set [9] has as its target Aβ aggregates (Homo sapiens, UniProt P05067). Kind of data set: Thioflavin T fluorescence competition assay. Type of data set: binding.
Data set [10] relates to Aβ. The conditions noted are these: cited from earlier work.
[11] abbreviates: all ranges of 15–20, 20–37, 37–75, and 75–200 kDa.

T1 sequence (P05067 672-713): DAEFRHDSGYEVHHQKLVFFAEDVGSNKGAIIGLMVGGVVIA
Aβ aggregates, sequence (P05067 672-713): as above

`COc1cc(/C=C/C(=O)CC(=O)/C=C/c2ccc(O)c(OC)c2)ccc1O` [Cur, Curcumin, reference compound]: the viability at 24 h, 0.9 µM in data set [1] was 97.5 ± 7.3%. For the same compound, the Solubility / precipitation result in data set [2] (30 µM in PBS with DMSO) is on record as “no precipitation”; in data set [2] (200 µM solution), “clearly observed precipitates”.

Turning to `COc1cc(C=CC(=O)CC(=O)C=Cc2ccc(O)c(OC(F)(F)F)c2)ccc1O` [SY2, 1-[(4-Hydroxy-3-methoxy)phenyl]-7-[(4-hydroxy-3-trifluoromethoxy)phenyl]-1,6-heptadiene-3,5-dione], the “Viability C. Compound alone” value in [3] is on record as 101.4±2.0%. In addition, the “Densities of the bands of Aβ (1–42) vs vehicle control (in words)” value (“Densities … vs vehicle control (in words)” for short) in data set [4] (only in the range of 15–20 kDa) is on record as “significant increases”.

On to `COc1cc(C=CC(=O)CC(=O)C=Cc2cc(C(F)(F)F)cc(C(F)(F)F)c2)ccc1O` [SY4, 1-[(4-Hydroxy-3-methoxy)phenyl]-7-[3,5-bis(trifluoromethyl)phenyl]-1,6-heptadiene-3,5-dione], for which, in data set [3], the “Viability C. Compound alone” value is on record as 91.6±3.2%. Also, in [5], the “Cell viability after simultaneous treatment vs vehicle control (in words)” value was “significant reduction in cell viability”.

Take `COC(=O)CCC(C(=O)C=Cc1ccc(O)c(OC(F)(F)F)c1)C(=O)C=Cc1ccc(O)c(OC(F)(F)F)c1` (stereo not drawn) [SY5, 1,7-bis (4′-hydroxy-3′-trifluoromethoxyphenyl)-4-methoxycarbonylethyl-1,6-heptadiene-3,5-dione]: in [6], the Amyloid deposition result is listed as “reduce amyloid deposition” and the Cognitive decline entry is “inhibit cognitive decline”. Further, the “Smear bands in native-PAGE” value in data set [7] is on record as “Marked smear bands”. For the same compound, in data set [1], the viability at 24 h, 0.9 µM is 102 ± 3.6%. For the same compound, the Solubility / precipitation entry in data set [2] (30 µM in PBS with DMSO) is reported as “no precipitation”. For the same compound, the “Smear bands in SDS-PAGE” value in [4] is recorded as “Marked smear bands”. Besides, the “Densities … vs vehicle control (in words)” value in data set [4] (setting [11]) is given as “significant increases”. Also, in data set [8], the “Binding to amyloid plaques in brain” value is “bound to amyloid plaques” and the “Blood–brain barrier penetration” value is “penetrated the blood–brain barrier”. In [9], this compound showed an IC50 of 0.44 µM. Also, in data set [10] (30 µM, ref our previous study), the “Inhibition of Aβ aggregation” value is given as “significant inhibition of Aβ aggregation”. For the same compound, the “Formation of higher molecular size Aβ aggregates” value in data set [10] (incubated with Aβ during the aggregation state in vitro) is “inhibit the formation of higher molecular size Aβ aggregates”.

As for `COc1ccc(C=CC(=O)CC(=O)C=Cc2ccc(OC)c(F)c2)cc1F` [SY9, 1,7-Bis[(3-fluoro-4-methoxy)phenyl]-1,6-heptadiene-3,5-dione], the “Viability C. Compound alone” value in [3] is recorded as 94.2±2.5%. For the same compound, in data set [4], the “Effects on Aβ aggregation (in words)” value was “no effects on Aβ aggregation”.

In the case of `COC(=O)CCC(C(=O)C=Cc1cc(F)c(O)c(F)c1)C(=O)C=Cc1cc(F)c(O)c(F)c1` (stereo not drawn) [SY16, 1,7-Bis[(4-hydroxy-3,5-difluoro)phenyl]-4-methoxycarbonylethyl-1,6-hexadiene-3,5-dione], the “Viability C. Compound alone” value in data set [3] was 94.1±2.8%.

With `COc1ccc(C=CC(=O)C(C)C(=O)C=Cc2ccc(OC)c(OC(F)(F)F)c2)cc1OC(F)(F)F` (stereo not drawn) [SY18, 1,7-Bis[(4-methoxy-3-trifluoromethoxy)phenyl]-4-methyl-1,6-hexadiene-3,5-dione], the “Cell viability after treatment with compound alone (in words)” value in [3] (0.9 µM) is reported as “significantly reduced cell viability”. Further, the “Viability C. Compound alone” value in [3] is recorded as 69.5±7.7 %. Further, the “Effects on Aβ aggregation (in words)” value in [4] is “no effects on Aβ aggregation”.

With `COCOc1ccc(C=CC(=O)C(CCC(=O)OC(C)(C)C)C(=O)C=Cc2ccc(OCOC)c(OC(F)(F)F)c2)cc1OC(F)(F)F` (stereo not drawn) [SY22, 1,7-Bis[(4-methoxymethoxy-3-trifluoromethoxy)phenyl]-4-(1,1-dimethylethoxy)carbonylethyl-1,6-hexadiene-3,5-dione], the “Viability C. Compound alone” value in data set [3] is 95.8±3.6%. In addition, in data set [4], the “Effects on Aβ aggregation (in words)” value is “no effects on Aβ aggregation”.

In the case of `COC(=O)CCC(C(=O)C=Cc1ccc(O)c(OC)c1)C(=O)C=Cc1ccc(O)c(OC)c1` (stereo not drawn) [SY23, 1,7-Bis[(4-hydroxy-3-methoxy)phenyl]-4-methoxycarbonylethyl-1,6-heptadiene-3,5-dione], the “Viability C. Compound alone” value in [3] amounted to 97.9±2.4%.

Turning to `O=C(C=Cc1ccc(O)c(OC(F)(F)F)c1)C(CCOCCOCCOCCOC1CCCCO1)C(=O)C=Cc1ccc(O)c(OC(F)(F)F)c1` (stereo not drawn) [SY27, 1,7-Bis[(4-hydroxy-3-trifluoromethoxy)phenyl]-4-[11-(2-tetrahydropyranyloxy)-3,6,9-trioxaundec-1yl]-1,6-heptadiene-3,5-dione], the “Viability C. Compound alone” value in [3] worked out at 98.5±5.3%.

In the case of `O=C(C=Cc1ccc(O)c(OC(F)(F)F)c1)C(CCOC1CCCCO1)C(=O)C=Cc1ccc(O)c(OC(F)(F)F)c1` (stereo not drawn) [SY33, 1,7-Bis[(4-hydroxy-3-trifluoromethoxy)phenyl]-4-(2-tetrahydropyranyloxy)ethyl-1,6-heptadiene-3,5-dione], the “Smear bands in native-PAGE” value in [7] is “Marked smear bands”. In addition, the “Viability C. Compound alone” value in [3] is recorded as 97.8±4.2%. Also, the Solubility / precipitation result in data set [2] (30 µM in PBS with DMSO) was “no precipitation”. Moreover, the “Smear bands in SDS-PAGE” value in [4] is “Marked smear bands”. In addition, in data set [4] (setting [11]), the “Densities … vs vehicle control (in words)” value was “significant increases”.

As for `COC(=O)COc1ccc(C=CC(=O)CC(=O)C=Cc2ccc(O)c(OC)c2)cc1OC` [SY35, 1-[(4-Hydroxy-3-methoxy)phenyl]-7-[(3-methoxy-4-methoxycarbonylmethoxy)phenyl]-1,6-heptadiene-3,5-dione], in data set [3], the “Viability C. Compound alone” value is reported as 93.7±2.9%.

Turning to `COC(=O)CCC(C(=O)C=Cc1ccc(O)c(OC(F)(F)F)c1)C(=O)C=Cc1ccco1` (stereo not drawn) [SY37, 1-[(4-Hydroxy-3-trifluoromethoxy)phenyl]-7-(2-furyl)-4-methoxycarbonylethyl-1,6-heptadiene-3,5-dione], the “Viability C. Compound alone” value in data set [3] is reported as 93.0±4.1%. Moreover, in [4] (only in the range of 20–37 kDa), the “Densities … vs vehicle control (in words)” value is reported as “significant increases”.

Consider `COC(=O)CCC(C(=O)C=Cc1ccc(O)c(F)c1)C(=O)C=Cc1ccc(O)c(F)c1` (stereo not drawn) [SY38, 1,7-Bis[(4-hydroxy-3-fluoro)phenyl]-4-methoxycarbonylethyl-1,6-heptadiene-3,5-dione], for which, in data set [3], the “Viability C. Compound alone” value is recorded as 91.6±3.9%. Moreover, the “Densities … vs vehicle control (in words)” value in data set [4] (only in the range of 20–37 kDa) is “significant increases”.

`CCC(C(=O)C=Cc1ccc(O)c(OC(F)(F)F)c1)C(=O)C=Cc1ccc(O)c(OC(F)(F)F)c1` (stereo not drawn) [SY41, 1,7-Bis[(4-hydroxy-3-trifluoromethoxy)phenyl]-4-ethyl-1,6-heptadiene-3,5-dione]: in [3], the “Viability C. Compound alone” value was found to be 93.4±5.9%.

Turning to `COc1ccc(C=CC(=O)C(CCC(=O)OC(C)(C)C)C(=O)C=Cc2ccc(OC)c(F)c2)cc1F` (stereo not drawn) [SY42, 1,7-Bis[(3-fluoro-4-methoxy)phenyl]-4-(1,1-dimethylethoxy)carbonylethyl-1,6-heptadiene-3,5-dione], the “Viability C. Compound alone” value in data set [3] stood at 88.6±6.3%. For the same compound, in data set [4], the “Effects on Aβ aggregation (in words)” value is given as “no effects on Aβ aggregation”.
